# Test results: paper PMC3009390 (Chemical biology & drug design, 2010)
# Assays:
# [1] = test system: CD58 protein; assay: 1D NMR titration: binding of peptides to CD58 protein; conditions: pH 7.0, 90% H2O/10% D2O, 291 K, 700 MHz, protein:peptide 1:80
# Procedure, shortened: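 Recombinant CD58 extracellular domain was titrated in 10 µL aliquots into an NMR tube holding the test peptide. A 1D spectrum was recorded at each protein:peptide ratio from 1:1000 to 1:80 on a 700 MHz instrument at 291 K. Sample pH was set to 7.0 with NaOD in D2O. A control peptide was run the same way.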
# [2] = test system: CD58 protein on Caco-2 cells; assay: Fluorescence microscopy of binding to Caco-2 cells; format: cell-based, human; conditions: fixed Caco-2 cells, about 2 h incubation, magnification 20×
# [3] = test system: RA; conditions: ref [41]; cited from earlier work
molecule,measurement,setting,value
KGKTDAISVKAI-NH2 [control peptide],binding to CD58 protein by 1D NMR,[1],does not bind to protein CD58
same,change of peptide 1D NMR amide resonances on adding CD58,[1],no indication of amide resonances
"O=C1OC2(c3ccc(O)cc3Oc3cc(O)ccc32)c2ccc(N=C=S)cc21 [FITC, Fluoresceineisothiocyanate]",binding observed by fluorescence microscopy,[2],non-specific binding of FITC was observed
QYMRADEADSTLR [CII-3],RA suppression activity,[3],does not exhibit any RA suppression activity
